Experimental findings from ChEMBL document CHEMBL1153955, “Indolylarylsulfones bearing natural and unnatural amino acids. Discovery of potent inhibitors of HIV-1 non-nucleoside wild type and resistant mutant strains reverse transcriptase and coxsackie B4 virus” (J Med Chem, 2009) are described below.

As usually defined, the IC50 is the concentration that gives 50% inhibition. In general, EC50 refers to the concentration giving half of the maximal effect. Broadly, the CC50 is the concentration at which the toxic effect on the cells reaches its halfway point.

The target in data set [1] is Human immunodeficiency virus type 1 reverse transcriptase (Human immunodeficiency virus 1, UniProt Q72547). In words: Inhibition of HIV1 reverse transcriptase p66/p51. As to conditions: read-out: IC50.
Data set [2] concerns the target Human immunodeficiency virus type 1 reverse transcriptase (Human immunodeficiency virus 1, UniProt Q72547, K103N). Briefly: Inhibition of HIV1 reverse transcriptase p66/p51 K103N mutant. As to conditions: read-out: IC50. In outline:
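Substrate was 0.5 µg poly(rA)/oligo(dT) 10:1 (0.3 µM 3′-OH ends) with 10 µM [³H]dTTP, at 37 °C. Acid-precipitable radioactivity was counted on GF/C filters after TCA washes.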

Data set [3] relates to Respiratory syncytial virus. In words: Antiviral activity against RSV Long in human HeLa cells assessed as protection against virus-induced cytopathicity. Type of data set: functional, organism-based. In outline:
(§1)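 Confluent cell monolayers inoculated with 100 CCID₅₀ virus. After 1-2 h adsorption, residual virus removed and cultures incubated with varying compound concentrations. Cytopathicity scored once it reached completion in untreated infected controls. EC₅₀ = dose reducing virus-induced cytopathogenicity by 50%.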

A short description of data set [4]: Cytotoxicity against human HeLa cells assessed as drug level causing microscopically detectable alteration of normal cell morphology after 3 days. Type of data set: cell-based. In outline: (§2)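 Serial compound dilutions added to confluent HeLa or Vero monolayers. MCC = minimum concentration causing microscopically detectable alteration of cell morphology after 3 days of incubation.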

Data set [5] can be described thus: Cytotoxicity against african green monkey Vero cells assessed as drug level causing microscopically detectable alteration of normal cell morphology after 3 days. Particulars: chlorocebus sabaeus. Type of data set: cell-based. The essentials: as §2
The subject of data set [6] is Coxsackievirus B4. In words: Antiviral activity against Coxsackievirus B4 in human HeLa cells assessed as protection against virus-induced cytopathicity. Type of data set: functional, organism-based. As to conditions: Enterovirus B. The essentials: as §1
The test system of data set [7] is Coxsackievirus B4. Briefly: Antiviral activity against Coxsackievirus B4 in african green monkey Vero cells assessed as protection against virus-induced cytopathicity. It counts as functional, organism-based. As to conditions: Enterovirus B. In outline:
as §1
In general terms: Damage to the host cells serves as the signal in cytopathic effect assays.

Data set [8] relates to Human respirovirus 3. Briefly: Antiviral activity against Parainfluenza virus type 3 in african green monkey Vero cells assessed as protection against virus-induced cytopathicity. Type of data set: functional, organism-based. As to conditions: Human respirovirus 3, Vero. In outline: as §1
Data set [9] deals with Sindbis virus. In words: Antiviral activity against Sindbis virus in african green monkey Vero cells assessed as protection against virus-induced cytopathicity. Type of data set: functional, organism-based. In outline:
as §1

The subject of data set [10] is Punta Toro virus. Briefly: Antiviral activity against Punta Toro virus in african green monkey Vero cells assessed as protection against virus-induced cytopathicity. Type of data set: functional, organism-based. In outline:
as §1

Data set [11] in a line: Cytotoxicity against human HEL cells assessed as drug level causing microscopically detectable alteration of normal cell morphology after 3 days. Type of data set: cell-based.
The subject of data set [12] is Human alphaherpesvirus 1. In words: Antiviral activity against HSV1 KOS in human HEL cells assessed as protection against virus-induced cytopathicity. It counts as functional, organism-based. As to conditions: Human alphaherpesvirus 1, KOS.
For data set [13], the system named is Human alphaherpesvirus 2. In words: Antiviral activity against HSV2 G in human HEL cells assessed as protection against virus-induced cytopathicity. Particulars: Human alphaherpesvirus 2, strain G. Type of data set: functional, organism-based. In outline: as §1
Data set [14] deals with Vaccinia virus. Briefly: Antiviral activity against Vaccinia virus Lederle in human HEL cells assessed as protection against virus-induced cytopathicity. Particulars: Orthopoxvirus vaccinia. It counts as functional, organism-based.
The subject of data set [15] is Vesicular stomatitis virus. Briefly: Antiviral activity against VSV in human HEL cells assessed as protection against virus-induced cytopathicity. It counts as functional, organism-based.
Data set [16] has as its system Human alphaherpesvirus 1. In words: Antiviral activity against thymidine kinase deficient and acyclovir resistant HSV1 KOS in human HEL cells assessed as protection against virus-induced cytopathicity. Type of data set: functional, organism-based. As to conditions: Human alphaherpesvirus 1, KOS.
A short description of data set [17]: Cytotoxicity against MDCK cells assessed as drug level causing microscopically detectable alteration of normal cell morphology. It counts as cell-based, Canis lupus familiaris. As to conditions: dog.
Data set [18] in a line: Cytotoxicity against MDCK cells by MTS assay. It counts as cell-based, Canis lupus familiaris. As to conditions: dog. (Tetrazolium dyes change colour on reduction, which living cells bring about.)
In data set [19] the test system is Influenza A virus. In words: Antiviral activity against influenza H1N1 virus in MDCK cells assessed as reduction of virus-induced cytopathicity by visual cytopathic effect scoring method. It counts as functional, organism-based.
In data set [20] the test system is Influenza A virus. In words: Antiviral activity against influenza H1N1 virus in MDCK cells assessed as reduction of virus-induced cytopathicity by MTS method. It counts as functional, organism-based.
Data set [21] deals with Influenza A virus H3N2. In words: Antiviral activity against influenza H3N2 virus in MDCK cells assessed as reduction of virus-induced cytopathicity by MTS method. Type of data set: functional, organism-based.
Data set [22] deals with Influenza B virus. In words: Antiviral activity against influenza B virus in MDCK cells assessed as reduction of virus-induced cytopathicity by visual cytopathic effect scoring method. It counts as functional, organism-based.
Data set [23] deals with Influenza B virus. Briefly: Antiviral activity against influenza B virus in MDCK cells assessed as reduction of virus-induced cytopathicity by MTS method. Type of data set: functional, organism-based.
The test system of data set [24] is Vesicular stomatitis virus. Briefly: Antiviral activity against VSV in human HeLa cells assessed as protection against virus-induced cytopathicity. Type of data set: functional, organism-based.
The subject of data set [25] is Mammalian orthoreovirus 1. Briefly: Antiviral activity against Reovirus 1 in african green monkey Vero cells assessed as protection against virus-induced cytopathicity. Type of data set: functional, organism-based. Particulars: Mammalian orthoreovirus 1, Vero. In outline: as §1
The subject of data set [26] is Human immunodeficiency virus 1. Briefly: Antiviral activity against HIV1 3B in human CEM cells assessed as protection against virus-induced cytopathicity after 4 days. Type of data set: functional, organism-based. Particulars: Human immunodeficiency virus 1, 3B, CCRF-CEM, 96 h. The essentials:
(§3)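 CEM cells (~3 × 10⁵ cells/mL) infected with ~100 CCID₅₀ per mL of HIV-1 (IIIB) or HIV-2 (ROD), then seeded into wells containing compound dilutions. After 4 days at 37 °C, syncytium (giant cell) formation was examined microscopically. EC₅₀ = concentration protecting CEM cells from HIV cytopathicity by 50%.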

The test system of data set [27] is Human immunodeficiency virus 2. In words: Antiviral activity against HIV2 ROD in human CEM cells assessed as protection against virus-induced cytopathicity after 4 days. Type of data set: functional, organism-based. As to conditions: Human immunodeficiency virus 2, ROD, CCRF-CEM, 96 h. The essentials: as §3
For data set [28], the system named is L1210. In words: Antiproliferative activity against mouse L1210 cells after 2 days. As to conditions: L1210, 48 h. It counts as cell-based. In outline:
(§4)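 Cells seeded at 5 × 10⁴ to 7.5 × 10⁴ cells/200 µL with or without serial compound dilutions; incubated at 37 °C for 2 days (L1210) or 3 days (Molt4/C8, CEM). Cell numbers counted with a Coulter counter. CC₅₀ = concentration reducing proliferation by 50% versus untreated controls, read from plots of cell number (% of control) against concentration. Means of at least two independent experiments.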

The nature of data set [29]: Antiproliferative activity against human Molt4/C8 cells after 3 days. Type of data set: cell-based. As to conditions: MOLT-4, 72 h. In outline:
as §4

For data set [30], the system named is CCRF-CEM. Briefly: Antiproliferative activity against human CEM cells after 3 days. It counts as cell-based. Particulars: 72 h. The essentials: as §4
Data set [31] deals with Influenza A virus H3N2. Briefly: Antiviral activity against influenza H3N2 virus in MDCK cells assessed as reduction of virus-induced cytopathicity by visual cytopathic effect scoring method. It counts as functional, organism-based.
A short description of data set [32]: Cytotoxicity against feline CRFK cells by MTS assay. Type of data set: cell-based, Felis catus. As to conditions: cat.
Data set [33] has as its system Feline coronavirus. Briefly: Antiviral activity against Feline coronavirus in feline […] cells assessed as inhibition of virus-induced cytopathicity. Type of data set: functional, organism-based. As to conditions: Alphacoronavirus 1.
Data set [34] relates to Felid alphaherpesvirus 1. In words: Antiviral activity against Feline herpesvirus in feline […] cells assessed as inhibition of virus-induced cytopathicity. It counts as functional, organism-based.

As to `Cc1cc(C)cc(S(=O)(=O)c2c(C(=O)N[C@H](C)C(N)=O)[nH]c3ccc(Br)cc23)c1`, the results for the IC50 in data set [1] and in data set [2] were 16 nM and 324 nM, respectively.
`NC(=O)c1ncn([C@@H]2O[C@H](CO)[C@@H](O)[C@H]2O)n1` [RIBAVIRIN]: the concentration for a half-maximal effect (EC50) in [3] is 10 µM; in data set [6] it was 50 µM; in [7] it was at least 250 µM; in data set [8] it was above 50 µM; in [9] it was 250 µM; in data set [10], 50 µM. Also, the concentration giving a half-maximal response (EC50) is above 250 µM in data set [12]; 250 µM in data set [13]; 112 µM in data set [14]; 125 µM in data set [15]; above 250 µM in [16]; 900 µM in data set [19]. The EC50 in [20] (mdck) was 8.4 mM; in [21], 8.1 µM; in data set [22], 4 µM; in [23], 4.8 µM. Further, the MCC at 72 h in data set [4], in data set [5] and in data set [11] was above 250 µM in each case. The MCC in [17] was above 100 µM. This compound also returned a CC50 in data set [18] above 100 µM.
On to `Nc1ncnc2c1ncn2C[C@H](O)CO` [(S)-DHPA], for which the EC50 in [3], in data set [24], in data set [6], in data set [7], in [8] and in [25] was above 250 µM throughout. Besides, the 50% effective concentration (EC50) in [9] and in data set [10] was above 250 µM throughout. Also, the MCC at 72 h in data set [4] and in [5] was above 250 µM in each case.
For the compound `Cc1cc(C)cc(S(=O)(=O)c2c(C(=O)NNC(C)C)[nH]c3ccc(Cl)cc23)c1`, the EC50 in data set [3] is above 100 µM; in data set [24], above 100 µM; in [26], 6.4 nM; in data set [27] it was above 50 µM; in [6], above 100 µM; in data set [7], above 100 µM. The concentration giving a half-maximal response (EC50) in data set [8], in data set [25], in data set [9], in data set [10], in [12] and in data set [13] was above 100 µM throughout. The 50% effective concentration (EC50) in data set [14] was above 100 µM; in [15] it was above 100 µM; in data set [16] it was above 100 µM; in data set [19], above 20 µM; in data set [20] (Influenza A virus, H1N1, MDCK), above 0.02 mM; in [31], above 20 µM. Also, the EC50 was above 20 µM in [21]; above 20 µM in data set [22]; above 20 µM in [23]; above 100 µM in [33]; above 100 µM in data set [34]. The IC50 in data set [28] was above 500 µM; in data set [29], 432 µM; in data set [30], at least 500 µM; in data set [1], 10 nM; in data set [2], 800 nM. Moreover, the MCC at 72 h in [4], in data set [5] and in data set [11] was above 100 µM each time. For the same compound, the MCC in data set [17] was found to be 100 µM. Further, the 50% cytotoxic concentration (CC50) in data set [18] and in data set [32] was above 100 µM throughout.
For `Nc1ccn(C[C@@H](CO)OCP(=O)(O)O)c(=O)n1` [CIDOFOVIR], the MCC at 72 h in [11] was above 250 µM. For the same compound, the 50% effective concentration (EC50) in data set [12] was 2 µM; in [13], 1 µM; in [14], 20 µM; in data set [15], above 250 µM; in data set [16], 1 µM.
Take `Cc1cc(C)cc(S(=O)(=O)c2c(C(=O)N[C@H](C)C(N)=O)[nH]c3ccc(Cl)cc23)c1`: the half-maximal inhibitory concentration (IC50) in data set [1] is 17 nM; in [2], 253 nM.
`Cc1cc(C)cc(S(=O)(=O)c2c(C(=O)N[C@H](C)CC(N)=O)[nH]c3ccc(Cl)cc23)c1`: the half-maximal inhibitory concentration (IC50) came out at 147 nM in [1] and 1420 nM in data set [2].
